According to ChEMBL document CHEMBL4024799, “Synthesis and Biological Characterization of Aryl Uracil Inhibitors of Hepatitis C Virus NS5B Polymerase: Discovery of ABT-072, a trans-Stilbene Analog with Good Oral Bioavailability” (J Med Chem, 2018):
In brackets after ≈: the same amount, converted by molar mass.

Key:
[1] = Inhibition of HCV genotype 1a H77 NS5B RNA dependent RNA polymerase assessed as reduction in [3H]UTP incorporation in to RNA preincubated for 15 mins followed by [3H]UTP addition measured after 3 hrs by microbeta scintillation counting method; design: species or system Hepatitis C virus (isolate H77)
Summary of the method: (§1)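 NS5B polymerase from genotype 1a (H77) or 1b (BK); formation of RNA product measured as 3H-UTP incorporation by scintillation counting; IC50 calculated with a standard IC50 equation.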

[2] = AUC in Sprague-Dawley rat at 5 mg/kg, po; assay type: ADME, organism-based; conditions: in vivo
Summary of the method: (§2)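 Sprague-Dawley rats, n = 3 per experiment; solution in DMSO:PEG400 (1:9, v/v) given IV or oral; 5 mg/kg for both routes, and 30 mg/kg oral; plasma t1/2, Vss, clearance, Cmax, AUC and F% determined.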

[3] = Stability in rat liver microsomes assessed as parent compound remaining after 30 mins; assay type: ADME, microsome; conditions: read-out: Stability
Summary of the method: (§3)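 Compound incubated 30 min with human or rat liver microsomes; percent of parent compound remaining reported.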

[4] = Plasma clearance in Sprague-Dawley rat at 5 mg/kg, iv; assay type: ADME, organism-based; summary of the method: as §2
[5] = Inhibition of HCV genotype 1b BK NS5B RNA dependent RNA polymerase assessed as reduction in [3H]UTP incorporation in to RNA preincubated for 15 mins followed by [3H]UTP addition measured after 3 hrs by microbeta scintillation counting method; design: species or system Hepatitis C virus (isolate BK); summary of the method: as §1
[6] = Passive permeability of the compound by PAMPA; assay type: physicochemical; conditions: read-out: permeability
Hepatitis C virus [7] = test: Antiviral activity against HCV genotype 1b Con1 infected in human HuH7 cells harboring HCV subgenomic bicistronic replicon after 3 days in presence of 40% human plasma by luciferase reporter gene assay; assay type: functional, cell-based, Hepacivirus hominis; conditions: genotype 1b Con1, Huh-7, 72 h
Summary of the method: (§4)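 Subgenomic genotype 1a (H77) or 1b (Con1) replicons carrying firefly luciferase, transfected into Huh-7 cells. Replication inhibition was read as luciferase level in cell lysate on a luminometer and reported as EC50. Runs were done without human plasma or with 40% human plasma added, to assess inhibitor–protein binding.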

[8] = Stability in human liver microsomes assessed as parent compound remaining after 30 mins; assay type: ADME, microsome; conditions: read-out: Stability; summary of the method: as §3
[9] = Aqueous solubility of the compound at pH 7.2; assay type: physicochemical; conditions: buffer
Hepatitis C virus [10] = test: Antiviral activity against HCV genotype 1b Con1 infected in human HuH7 cells harboring HCV subgenomic bicistronic replicon after 3 days by luciferase reporter gene assay; assay type: functional, cell-based, Hepacivirus hominis; conditions: genotype 1b Con1, Huh-7, 72 h; summary of the method: as §4
[11] = Cmax in Sprague-Dawley rat at 5 mg/kg, po; assay type: ADME, organism-based; design: dose 5 mg/kg, route oral; conditions: in vivo; summary of the method: as §2
[12] = Ratio of plasma concentration in Sprague-Dawley rat at 5 mg/kg, po to EC50 for HCV genotype 1b Con1 infected in human HuH7 cells harboring HCV subgenomic bicistronic replicon
[13] = Oral bioavailability in Sprague-Dawley rat at 5 mg/kg; assay type: ADME, organism-based; conditions: in vivo; summary of the method: as §2
Hepatitis C virus [14] = test: Antiviral activity against HCV genotype 1a H77 infected in human HuH7 cells harboring HCV subgenomic bicistronic replicon after 3 days in presence of 40% human plasma by luciferase reporter gene assay; assay type: functional, cell-based, Hepacivirus hominis; conditions: genotype 1a H77, Huh-7, 72 h; summary of the method: as §4
Rattus norvegicus = test: Time at which plasma concentration stays above HCV genotype 1b Con1 replicon EC50 in Sprague-Dawley rat at 5 mg/kg, po
[15] = Half life in Sprague-Dawley rat at 5 mg/kg, po; assay type: ADME, organism-based; conditions: in vivo; summary of the method: as §2
[16] = Plasma concentration in Sprague-Dawley rat at 5 mg/kg, po up to 8 hrs; assay type: ADME, organism-based; summary of the method: as §2
Hepatitis C virus [17] = test: Antiviral activity against HCV genotype 1a H77 infected in human HuH7 cells harboring HCV subgenomic bicistronic replicon after 3 days by luciferase reporter gene assay; assay type: functional, cell-based, Hepacivirus hominis; conditions: genotype 1a H77, Huh-7, 72 h; summary of the method: as §4

Structure (SMILES)	IC50 [1] [nM]	AUC [2] [ng·h/mL]	remaining at 0.5 h [3] [%]	clearance [4] [mL/min/kg]	IC50 [5] [nM]	Papp [6] [×10⁻⁶ cm/s]	EC50 (Hepatitis C virus [7]) [nM]	remaining at 0.5 h [8] [%]	solubility ([9]; read-out: solubility) [µM]	EC50 (Hepatitis C virus [10]) [nM]	Cmax [11] [ng/mL]	Ratio [12]	bioavailability [13] [%]	EC50 (Hepatitis C virus [14]) [nM]	Time (Rattus norvegicus) [h]	half-life [15] [h]	concentration at 8 h [16] [nM]	EC50 (Hepatitis C virus [17]) [nM]	solubility [9] [µM]
COc1c(C(=O)Nc2ccc(NS(C)(=O)=O)cc2)cc(N2CCC(=O)NC2=O)cc1C(C)(C)C	10.8	50	> 85	25	21.7	0.25	22	> 85	< 1.5	19	–	–	–	–	–	–	–	–	–
COc1c(CNc2ccc(NS(C)(=O)=O)cc2)cc(N2CCC(=O)NC2=O)cc1C(C)(C)C	80	–	58	–	270	0.41	–	67	90.8 (≈ 43.1 µg/mL)	522	–	–	–	–	–	–	–	–	–
COc1c(/C=C/c2ccc(NS(C)(=O)=O)cc2)cc(N2CCC(=O)NC2=O)cc1C(C)(C)C	0.3	1520	33.5	10.7	0.7	0.92	3.1	48.1	–	1.1	260	>60	18	50	8	2.3	> 200	3.1	10.3 (≈ 4.86 µg/mL)
COc1c(/C=C/c2ccc(NS(C)(=O)=O)c(F)c2)cc(-n2ccc(=O)[nH]c2=O)cc1C(C)(C)C	–	10400	–	6.33	–	–	5.3	–	15.5 (≈ 7.56 µg/mL)	2.1	–	–	76	–	–	3.7	–	13.8	–
COc1c(/C=C(\C)c2ccc([N+](=O)[O-])cc2)cc(N2CCC(=O)NC2=O)cc1C(C)(C)C	4.9	–	36.5	–	16.7	0.58	82.8	18.5	< 2	12.4	–	–	–	–	–	–	–	–	–
COc1c(COc2ccc(NS(C)(=O)=O)cc2)cc(N2CCC(=O)NC2=O)cc1C(C)(C)C	100	–	80	–	167	7.47	321	> 85	3 (≈ 1.43 µg/mL)	53	–	–	–	–	–	–	–	–	–
COc1c(/C=C/c2ccc(NS(C)(=O)=O)cc2)cc(-n2cc(F)c(=O)[nH]c2=O)cc1C(C)(C)C	–	3120	–	14.2	–	–	59.4	–	15.5 (≈ 7.56 µg/mL)	9.6	–	–	52	–	–	3.7	–	89	–
COc1c(CCc2ccc(NS(C)(=O)=O)cc2)cc(N2CCC(=O)NC2=O)cc1C(C)(C)C	26.5	–	1.6	–	40.3	4.06	91.3	2.5	18.8 (≈ 8.9 µg/mL)	39.1	–	–	–	–	–	–	–	–	–
COc1c(NC(=O)c2ccc(NS(C)(=O)=O)cc2)cc(N2CCC(=O)NC2=O)cc1C(C)(C)C	8.8	–	> 85	–	46	0.22	21	> 85	32.8 (≈ 16 µg/mL)	29	–	–	–	–	–	–	–	–	–
COc1c(C2CC2c2ccc(NS(C)(=O)=O)cc2)cc(N2CCC(=O)NC2=O)cc1C(C)(C)C (stereo unspecified)	267	–	32.3	–	514	2.8	431	26.5	18.8 (≈ 9.13 µg/mL)	56	–	–	–	–	–	–	–	–	–
COc1c(C#Cc2ccc(NS(C)(=O)=O)cc2)cc(N2CCC(=O)NC2=O)cc1C(C)(C)C	1.1	350	50	31.7	3	0.83	29.8	35.8	2.3 (≈ 1.08 µg/mL)	3.9	60	–	14	–	–	3	–	–	–
COc1c(C(=O)N(C)c2ccc(NS(C)(=O)=O)cc2)cc(N2CCC(=O)NC2=O)cc1C(C)(C)C	140	–	83	–	273	0.25	–	64	> 50	1550	–	–	–	–	–	–	–	–	–
